From ChEMBL document CHEMBL1681660, “6-amino-4-(pyrimidin-4-yl)pyridones: novel glycogen synthase kinase-3β inhibitors” (Bioorg Med Chem Lett, 2011)

Tests used:
[1] = Ratio of drug level in brain to plasma in Sprague-Dawley rat at 5 mg/kg, sc after 1 hr; format: ADME, organism-based; parameters: dose 5 mg/kg, route subcutaneous; conditions: brain and plasma, read-out: BPR
Summary of the method: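 Male Sprague–Dawley rats (n = 3 per time point) received 5 mg/kg subcutaneously. Plasma (cardiac puncture after CO2 euthanasia), brain and CSF were collected at 0.5, 1, 2 and 4 h. Drug levels were measured by LC/MS/MS. Ratio is taken from the average brain and plasma concentrations at 1 h.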

MDR = experiment: Permeability from apical to basolateral side of MDCK cells over expressing MDR; conditions: dog, MDCK-MDR1

## COc1ccccc1[C@H]1CN(c2cc(-c3ccncn3)cc(=O)n2C)CCO1
[1]
  Kp at 1 h: 1.86

## Cn1c(N2CCC(O)(c3ccccc3)CC2)cc(-c2ccncn2)cc1=O
[1]
  Kp at 1 h: 0.96

## Cc1cc(-c2cc(-c3ccccc3)nc(=O)[nH]2)ccc1O
MDR
  Papp (apical to basal): 13.9 ×10⁻⁶ cm/s

## COc1ccccc1CCNc1cc(-c2ccncn2)cc(=O)n1C
[1]
  Kp at 1 h: 0.35
